Laboratory results: ChEMBL document CHEMBL4613270, “Structure-Activity Relationship Study Enables the Discovery of a Novel Berberine Analogue as the RXRα Activator to Inhibit Colon Cancer” (J Med Chem, 2020)
Active and inactive are the calls of the source. No cut-off for these calls is given here.

Assays:
[1] = Toxicity in BALB/c mouse xenografted with human KM12C cells assessed as effect on biochemical parameter by measuring IBIL level at 100 mg/kg, ig dosed daily for 15 days by automatic chemistry analyzer based analysis (reference value: 0.55 +/- 0.096 umol/L); assay type: organism-based; details: in vivo, po, 360 h
[2] = Hepatotoxicity in BALB/c mouse xenografted with human KM12C cells assessed as induction of necrotic hepatocytes at 100 mg/kg, ig dosed daily for 15 days by H and E staining; assay type: toxicity, organism-based; details: in vivo, po, 360 h
[3] = target: T1, Retinoic acid receptor RXR-alpha (Homo sapiens) (UniProt P19793); assay: Activation of RXRalpha in human KM12C cells assessed as induction of beta-catenin protein degradation at 25 to 50 uM incubated for 15 hrs by Western blot analysis; assay type: cell-based
T1 sequence (whole entry): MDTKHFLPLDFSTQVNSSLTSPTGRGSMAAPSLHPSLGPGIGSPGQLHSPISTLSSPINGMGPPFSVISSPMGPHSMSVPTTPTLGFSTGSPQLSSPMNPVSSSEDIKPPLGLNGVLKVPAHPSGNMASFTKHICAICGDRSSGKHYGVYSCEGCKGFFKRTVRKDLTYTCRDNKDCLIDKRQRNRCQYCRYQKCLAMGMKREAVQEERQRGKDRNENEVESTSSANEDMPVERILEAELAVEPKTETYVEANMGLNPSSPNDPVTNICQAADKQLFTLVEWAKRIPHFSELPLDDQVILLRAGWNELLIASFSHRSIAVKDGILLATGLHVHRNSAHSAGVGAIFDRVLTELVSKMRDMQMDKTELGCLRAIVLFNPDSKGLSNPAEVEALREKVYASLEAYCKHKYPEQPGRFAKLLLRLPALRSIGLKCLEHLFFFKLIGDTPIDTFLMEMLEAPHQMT

[4] = target: T1, Retinoic acid receptor RXR-alpha (Homo sapiens); assay: In-vivo activation of RXRalpha in BALB/c mouse xenografted with human KM12C cells assessed as reduction in Cdc2 protein expression at 100 mg/kg, ig dosed daily for 15 days by Western blot analysis; assay type: functional, organism-based
Method in brief: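 KM12C cells (1×10^6 per mouse in 100 μL HBSS) injected subcutaneously into both flanks of nude mice; after seven days, randomized to three groups, dosed intragastrically once daily for 15 days with vehicle (CMC-Na) or 100 mg/kg compound; mice euthanized and tumors removed for analysis.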

[5] = target: T1, Retinoic acid receptor RXR-alpha (Homo sapiens); assay: In-vivo activation of RXRalpha in BALB/c mouse xenografted with human KM12C cells assessed as increase in p21 (WAF1/CIP) protein expression at 100 mg/kg, ig dosed daily for 15 days by Western blot analysis; assay type: functional, organism-based
[6] = target: T1, Retinoic acid receptor RXR-alpha (Homo sapiens); assay: Activation of RXRalpha in human KM12C cells assessed as reduction in Cdc2 protein expression at 25 to 50 uM incubated for 15 hrs in presence of RXRalpha shRNA by Western blot analysis; assay type: cell-based
[7] = target: T1, Retinoic acid receptor RXR-alpha (Homo sapiens); assay: Activation of RXRalpha in human HCT116 cells assessed as reduction in c-Myc protein expression at 30 to 60 uM incubated for 15 hrs by Western blot analysis; assay type: cell-based; details: HCT-116
[8] = target: T1, Retinoic acid receptor RXR-alpha (Homo sapiens); assay: Activation of RXRalpha (unknown origin) expressed in human KM12C cells co-expressing beta-catenin assessed as induction of RXRalpha interaction with beta-catenin at 25 to 50 uM incubated for 15 hrs by mammalian two-hybrid assay; assay type: cell-based
Method in brief: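 Mammalian two-hybrid: cells co-transfected by lipofection with pBIND-β-catenin/S33Y plus pACT-RXRα (RXRα–β-catenin) or pACT-c-Cbl (β-catenin–c-Cbl); 20 h after transfection, compound added for 15 h; cells lysed in passive lysis buffer, 4 °C, 1 h; firefly and Renilla luciferase read by dual-luciferase kit.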

SW-620 = assay: Inhibition of cell proliferation of human SW620 cells incubated for 15 hrs by MTT assay; assay type: functional, cell-based; details: SW-620, 15 h
Method in brief: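 Cells plated at 1×10⁴ per well, incubated overnight at 37 °C, then exposed to a concentration series for 15 h. MTT (5 mg/mL stock) added for 4 h at 37 °C. Formazan dissolved in DMSO and absorbance read at 570 nm. IC50 derived from the dose-response curve.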

[9] = Toxicity in BALB/c mouse xenografted with human KM12C cells assessed as effect on biochemical parameter by measuring calcium level at 100 mg/kg, ig dosed daily for 15 days by automatic chemistry analyzer based analysis (reference value: 2.27 +/- 0.059 mmol/L); assay type: organism-based; details: in vivo, po, 360 h
[10] = target: T1, Retinoic acid receptor RXR-alpha (Homo sapiens); assay: In-vivo activation of RXRalpha in BALB/c mouse xenografted with human KM12C cells assessed as induction of beta-catenin protein degradation at 100 mg/kg, ig dosed daily for 15 days by Western blot analysis; assay type: functional, organism-based
KM12C = assay: Inhibition of cell proliferation of human KM12C cells up to 100 uM in presence of RXRalpha shRNA incubated for 15 hrs by MTT assay; assay type: functional, cell-based
Method in brief: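 KM12C cells were transfected with control or RXRα-targeting shRNA, seeded at 1×10^4 cells/well and incubated overnight at 37 °C. Compound was then added for 15 h. MTT (5 mg/mL stock) was incubated 4 h at 37 °C, formazan dissolved in DMSO, and absorbance read at 570 nm.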

[11] = target: T1, Retinoic acid receptor RXR-alpha (Homo sapiens); assay: Activation of RXRalpha LBD (unknown origin) expressed in human KM12C cells at 50 uM incubated for 15 hrs by luciferase reporter gene assay; assay type: cell-based
Method in brief: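 KM12C co-transfected with pG5luc and pBIND-RXRα-LBD (Gal4-fusion one-hybrid); 20 h post-transfection treated 15 h with 50 μM compound; dual-luciferase read-out (firefly/Renilla) after passive lysis at 4 °C, 1 h; basal activity normalized to 1.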

[12] = target: T1, Retinoic acid receptor RXR-alpha (Homo sapiens); assay: Activation of RXRalpha in human HCT116 cells assessed as […] protein expression at 30 to 60 uM incubated for 15 hrs by Western blot analysis; assay type: cell-based; details: HCT-116
[13] = target: T1, Retinoic acid receptor RXR-alpha (Homo sapiens); assay: Activation of RXRalpha in human KM12C cells assessed as […] protein expression at 25 to 50 uM incubated for 15 hrs by Western blot analysis; assay type: cell-based
MEF = assay: Toxicity in mouse MEF cells assessed a reduction in cell viability at 6.25 to 100 uM incubated for 15 hrs by MTT assay; assay type: cell-based
Method in brief: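 HIEC-6 cells grown in MEM with 4% FBS, HEPES, GlutaMAX and 10 ng/mL EGF. MEF cells grown in DMEM high glucose with 10% FBS. Cells plated at 1×10⁴ per well and treated with a concentration series for 15 h. Viability read by MTT: 4 h at 37 °C, DMSO solubilization, absorbance at 570 nm.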

[14] = AUC (0 to t) in Sprague-Dawley rat at 100 mg/kg, ig measured after 0.083 to 36 hrs by LC-MS/MS analysis; assay type: ADME, organism-based; set-up: time upper 36 hr, time lower 0.083 hr, dose 100 mg/kg, route intragastric; details: in vivo, po
Method in brief: (§1)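 SD rats (200 ± 20 g) randomized to three groups; single intragastric dose of 100 mg/kg or vehicle (0.5% CMC-Na). Tail-vein blood (0.5 mL) drawn at 0.083, 0.25, 0.5, 1, 2, 4, 8, 12, 24 and 36 h. Plasma separated by centrifugation at 2000 rpm for 10 min, frozen at -80 °C, then quantified by LC-MS/MS.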

[15] = Bioavailability in Sprague-Dawley rat at 100 mg/kg, ig measured after 0.083 to 36 hrs by LC-MS/MS analysis; assay type: ADME, organism-based; details: in vivo, po; method in brief: as §1

Row | SMILES | Activity [1] [µmol/L] | Activity [2] | Activity [3] | Activity [4] | Activity [5] | Activity [6] | Activity [7] | Activity [8] | IC50 (SW-620) [µM] | Activity [9] [mmol/L] | Activity [10] | inhibition (KM12C) | Activity [11] | Activity [12] | Activity [13] | Activity (MEF) | AUC(0-t) [14] [ng·h/mL] | bioavailability [15] [%]
1 | COc1ccc2c(c1)CC[n+]1cc3c(OC)cccc3cc1-2.[Cl-] | 0.52 | Non-Toxic | Active | Active | Active | inactive | Active | Active | 36.2 | 2.23 | Active | inactive | Active | Active | Active | Non-Toxic | 2100 | 14.2
2 | COc1ccc2cc3[n+](cc2c1OC)CCc1cc2c(cc1-3)OCO2.[Cl-] [BERBERINE CHLORIDE] | 0.4 |  | Active | Active | Active |  | Active | Active | 126 | 2.13 | Active |  | Active |  |  |  | 99 | 0.544
